Reference: ChEMBL document CHEMBL4387720, “Lead generation of 1,2-dithiolanes as exon 19 and exon 21 mutant EGFR tyrosine kinase inhibitors” (Bioorg Med Chem Lett, 2019)
Values belong to the compound of their own block, whether it stands above or below them.

How the values were obtained:
[1] = target: Receptor tyrosine-protein kinase erbB-2 (Homo sapiens, UniProt P04626); assay: Inhibition of probe binding to HER2 (unknown origin) using rabbit reticulate lysate system after 1 hr by luminescence assay
In short: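 Homogeneous competition binding in rabbit reticulocyte lysate with kinase expressed in the lysate. IC50 taken from a ten-point dose-response curve; value is the average of triplicate experiments.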

[2] = target: T1, Epidermal growth factor receptor (Homo sapiens, UniProt P00533, L858R)
[3] = target: Epidermal growth factor receptor (Homo sapiens, UniProt P00533); assay: Inhibition of probe binding to wild type EGFR (unknown origin) using rabbit reticulate lysate system after 1 hr by luminescence assay
Homo sapiens = species: Homo sapiens; assay: Selectivity ratio, ratio of IC50 for probe binding to HER2 (unknown origin) to IC50 for probe binding to EGFR L858R mutant (unknown origin)
In short: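 Ratio of two IC50 values measured in the rabbit reticulocyte lysate competition binding assay: HER2 and EGFR L858R. Each IC50 comes from displacement of an active-site-dependent probe, read by luminescence, with a ten-point dose-response. Each IC50 is the average of triplicate experiments.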

[4] = target: T1, Epidermal growth factor receptor; assay: Binding affinity to human partial length EGFR L858R mutant (R669 to V1011 residues) expressed in bacterial expression system under predilution/full equilibration condition by scanKINETIC assay
In short: (§1)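 Binding kinetics are read from Kd values measured under four dose-response arms. Arm A is full equilibration. Arm B is equilibrate, then 3-fold dilution, then equilibrate. Arm C is partial equilibration. Arm D is predilution followed by full equilibration. Comparing the arms assesses reversibility of binding.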

[5] = target: T1, Epidermal growth factor receptor; assay: Binding affinity to human partial length EGFR L858R mutant (R669 to V1011 residues) expressed in bacterial expression system under equilibrate/3-fold dilution/eqiulibrate condition by scanKINETIC assay; in short: as §1
[6] = target: T1, Epidermal growth factor receptor; assay: Binding affinity to human partial length EGFR L858R mutant (R669 to V1011 residues) expressed in bacterial expression system under partial equilibration condition by scanKINETIC assay; in short: as §1
[7] = target: T1, Epidermal growth factor receptor; assay: Binding affinity to human partial length EGFR L858R mutant (R669 to V1011 residues) expressed in bacterial expression system under full equilibrating condition by scanKINETIC assay; in short: as §1
[8] = Half life in human S9 fraction; type: ADME, subcellular
CCRF-CEM [9] = assay: cells; type: functional; conditions: Homo sapiens, 48 h
NCI-H460 = assay: cells; type: functional; conditions: Homo sapiens, NCI-H460, 48 h
A549 = assay: cells; type: functional; conditions: Homo sapiens, A549, 48 h
NCI-H322M [10] = assay: Cytotoxicity against human NCI-H322M cells assessed as reduction in measured protein incubated for 48 hrs by SRB assay; type: functional; conditions: read-out: LC50 (the source's name)
In short: (§2)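 Tested in the NCI-60 panel with a five-dose response curve, each value the mean of 2 experiments.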

MOLT-4 [11] = assay: cells; type: functional; conditions: Homo sapiens, MOLT-4, 48 h
CCRF-CEM [12] = assay: Cytotoxicity against human CCRF-CEM cells assessed as reduction in measured protein incubated for 48 hrs by SRB assay; type: functional; conditions: read-out: LC50 (the source's name); in short: as §2
MOLT-4 [13] = assay: Cytotoxicity against human MOLT4 cells assessed as reduction in measured protein incubated for 48 hrs by SRB assay; type: functional; conditions: MOLT-4, 48 h, read-out: LC50 (the source's name); in short: as §2
NCI-H322M [14] = assay: cells; type: functional; conditions: Homo sapiens, 48 h
NCI-H322M [15] = assay: Therapeutic index, ratio of LC50 for human NCI-H322M cells to GI50 for human NCI-H322M cells; type: functional
In short: (§3)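 NCI-60 panel screen using five-dose response curves, each value an average of 2 experiments. […] The therapeutic index is calculated as LC50/GI50 for the same cell line.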

MOLT-4 [16] = assay: Therapeutic index, ratio of LC50 for human MOLT4 cells to GI50 for human MOLT4 cells; type: functional; in short: as §3
CCRF-CEM [17] = assay: Therapeutic index, ratio of LC50 for human CCRF-CEM cells to GI50 for human CCRF-CEM cells; type: functional; in short: as §3
[18] = target: Epidermal growth factor receptor (Homo sapiens, UniProt P00533, E746-A750DEL); assay: Binding affinity to human partial length EGFR E746-A750 deletion mutant expressed in bacterial expression system by KinomeScan assay
In short: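 Competition binding against an immobilized active-site-directed ligand. Bound kinase is quantified by qPCR of its DNA tag. Kd values come from duplicate 11-point dose-response curves.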

[19] = target: T1, Epidermal growth factor receptor; assay: Binding affinity to human partial length EGFR L858R mutant (R669 to V1011 residues) expressed in bacterial expression system by kinomescan assay
In short: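 Competition binding against an immobilized active-site-directed ligand; bound kinase quantified by qPCR of its DNA tag. Kd taken from duplicate 11-point dose-response curves.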

[20] = Half life in rat S9 fraction; type: ADME, subcellular

Receptor tyrosine-protein kinase erbB-2, sequence (P04626 whole entry): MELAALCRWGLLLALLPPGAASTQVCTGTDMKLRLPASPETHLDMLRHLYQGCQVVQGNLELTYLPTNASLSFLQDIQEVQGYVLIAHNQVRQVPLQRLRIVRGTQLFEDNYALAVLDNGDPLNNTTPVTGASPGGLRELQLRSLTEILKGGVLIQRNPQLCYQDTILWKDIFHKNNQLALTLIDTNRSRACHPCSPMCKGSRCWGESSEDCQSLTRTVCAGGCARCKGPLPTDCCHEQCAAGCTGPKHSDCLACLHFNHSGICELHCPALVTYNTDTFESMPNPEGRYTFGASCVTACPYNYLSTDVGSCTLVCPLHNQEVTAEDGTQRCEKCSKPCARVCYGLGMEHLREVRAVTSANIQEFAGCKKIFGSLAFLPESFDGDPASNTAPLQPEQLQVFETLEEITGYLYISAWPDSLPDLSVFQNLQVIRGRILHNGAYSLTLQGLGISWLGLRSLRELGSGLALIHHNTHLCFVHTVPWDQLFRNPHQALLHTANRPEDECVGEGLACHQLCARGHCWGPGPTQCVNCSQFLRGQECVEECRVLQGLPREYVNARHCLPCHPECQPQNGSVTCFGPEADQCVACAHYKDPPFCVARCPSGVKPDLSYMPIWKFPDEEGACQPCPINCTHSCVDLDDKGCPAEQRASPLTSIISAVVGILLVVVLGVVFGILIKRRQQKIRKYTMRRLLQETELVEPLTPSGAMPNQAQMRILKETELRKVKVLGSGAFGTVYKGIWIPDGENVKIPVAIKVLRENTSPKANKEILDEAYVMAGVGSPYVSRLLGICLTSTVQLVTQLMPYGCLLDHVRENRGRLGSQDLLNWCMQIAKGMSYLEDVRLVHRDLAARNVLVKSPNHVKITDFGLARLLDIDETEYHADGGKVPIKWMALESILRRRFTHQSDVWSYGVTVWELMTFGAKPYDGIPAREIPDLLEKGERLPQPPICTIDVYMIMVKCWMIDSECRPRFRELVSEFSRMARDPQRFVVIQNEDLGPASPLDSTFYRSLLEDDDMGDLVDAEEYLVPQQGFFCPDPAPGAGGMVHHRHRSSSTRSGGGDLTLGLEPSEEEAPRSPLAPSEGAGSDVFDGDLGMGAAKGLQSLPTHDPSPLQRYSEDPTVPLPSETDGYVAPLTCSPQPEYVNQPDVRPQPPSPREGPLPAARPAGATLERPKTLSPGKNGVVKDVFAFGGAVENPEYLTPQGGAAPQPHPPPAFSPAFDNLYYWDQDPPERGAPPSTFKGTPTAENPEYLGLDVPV
Epidermal growth factor receptor (Homo sapiens, UniProt P00533), sequence (P00533 whole entry): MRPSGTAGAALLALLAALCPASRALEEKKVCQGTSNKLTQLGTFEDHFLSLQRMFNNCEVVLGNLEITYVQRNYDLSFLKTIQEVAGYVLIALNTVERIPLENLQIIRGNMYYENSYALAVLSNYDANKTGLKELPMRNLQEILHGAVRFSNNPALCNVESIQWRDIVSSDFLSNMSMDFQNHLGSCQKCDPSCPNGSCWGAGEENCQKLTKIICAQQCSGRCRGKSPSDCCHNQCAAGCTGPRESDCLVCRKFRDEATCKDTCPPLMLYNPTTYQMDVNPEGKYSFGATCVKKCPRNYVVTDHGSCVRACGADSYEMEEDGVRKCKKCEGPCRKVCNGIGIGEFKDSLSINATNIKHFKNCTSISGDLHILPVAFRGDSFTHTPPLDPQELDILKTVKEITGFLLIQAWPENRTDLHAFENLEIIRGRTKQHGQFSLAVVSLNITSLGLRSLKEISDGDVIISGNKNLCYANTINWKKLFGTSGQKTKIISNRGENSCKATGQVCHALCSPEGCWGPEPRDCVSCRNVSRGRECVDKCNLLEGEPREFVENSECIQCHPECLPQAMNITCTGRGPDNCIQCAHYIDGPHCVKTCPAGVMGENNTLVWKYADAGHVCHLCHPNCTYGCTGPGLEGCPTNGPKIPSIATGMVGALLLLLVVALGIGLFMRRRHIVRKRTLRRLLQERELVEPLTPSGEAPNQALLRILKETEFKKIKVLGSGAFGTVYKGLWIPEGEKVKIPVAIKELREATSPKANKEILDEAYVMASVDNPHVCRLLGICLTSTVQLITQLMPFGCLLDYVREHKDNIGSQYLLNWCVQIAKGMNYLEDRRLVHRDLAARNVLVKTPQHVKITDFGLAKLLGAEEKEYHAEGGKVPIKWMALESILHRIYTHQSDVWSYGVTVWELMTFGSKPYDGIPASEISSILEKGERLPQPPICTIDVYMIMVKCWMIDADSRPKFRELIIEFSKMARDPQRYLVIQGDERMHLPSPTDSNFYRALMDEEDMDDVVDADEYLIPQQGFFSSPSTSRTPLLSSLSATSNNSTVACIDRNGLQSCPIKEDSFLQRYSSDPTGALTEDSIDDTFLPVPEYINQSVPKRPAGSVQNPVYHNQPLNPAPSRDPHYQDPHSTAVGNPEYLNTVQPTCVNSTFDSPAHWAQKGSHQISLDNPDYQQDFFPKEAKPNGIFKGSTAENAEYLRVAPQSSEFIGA
T1 sequence (P00533 25-1210 L858R limits assumed): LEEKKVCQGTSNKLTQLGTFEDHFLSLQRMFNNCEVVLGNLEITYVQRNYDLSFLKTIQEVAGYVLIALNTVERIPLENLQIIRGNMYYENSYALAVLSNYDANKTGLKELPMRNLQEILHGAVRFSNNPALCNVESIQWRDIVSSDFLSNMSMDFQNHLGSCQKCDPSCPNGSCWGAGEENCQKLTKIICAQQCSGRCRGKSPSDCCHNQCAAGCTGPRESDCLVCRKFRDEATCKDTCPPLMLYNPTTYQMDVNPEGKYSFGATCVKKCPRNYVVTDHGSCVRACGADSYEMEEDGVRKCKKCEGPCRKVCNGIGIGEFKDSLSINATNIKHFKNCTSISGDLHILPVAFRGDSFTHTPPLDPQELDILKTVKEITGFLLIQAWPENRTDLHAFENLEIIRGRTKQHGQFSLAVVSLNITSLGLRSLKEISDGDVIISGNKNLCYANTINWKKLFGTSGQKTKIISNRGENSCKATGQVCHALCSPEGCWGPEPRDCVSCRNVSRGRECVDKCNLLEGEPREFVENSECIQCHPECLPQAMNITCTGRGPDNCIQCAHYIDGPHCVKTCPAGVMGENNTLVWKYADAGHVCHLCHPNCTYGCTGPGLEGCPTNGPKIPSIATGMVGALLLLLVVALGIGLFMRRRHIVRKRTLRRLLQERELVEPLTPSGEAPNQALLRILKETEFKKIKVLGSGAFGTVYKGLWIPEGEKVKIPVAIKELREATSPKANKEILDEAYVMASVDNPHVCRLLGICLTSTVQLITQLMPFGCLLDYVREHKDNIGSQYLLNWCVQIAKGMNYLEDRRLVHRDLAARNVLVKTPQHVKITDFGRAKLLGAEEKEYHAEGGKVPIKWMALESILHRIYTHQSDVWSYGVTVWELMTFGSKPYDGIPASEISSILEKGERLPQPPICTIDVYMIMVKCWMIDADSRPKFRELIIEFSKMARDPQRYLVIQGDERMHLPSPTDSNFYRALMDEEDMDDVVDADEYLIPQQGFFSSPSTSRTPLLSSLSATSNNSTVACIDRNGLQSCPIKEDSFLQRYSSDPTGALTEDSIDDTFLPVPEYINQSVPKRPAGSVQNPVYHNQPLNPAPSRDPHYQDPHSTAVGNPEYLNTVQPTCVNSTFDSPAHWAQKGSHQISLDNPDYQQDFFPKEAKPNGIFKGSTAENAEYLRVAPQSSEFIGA
Epidermal growth factor receptor (Homo sapiens, UniProt P00533, E746-A750DEL), sequence (P00533 whole entry E746-A750del, looked up): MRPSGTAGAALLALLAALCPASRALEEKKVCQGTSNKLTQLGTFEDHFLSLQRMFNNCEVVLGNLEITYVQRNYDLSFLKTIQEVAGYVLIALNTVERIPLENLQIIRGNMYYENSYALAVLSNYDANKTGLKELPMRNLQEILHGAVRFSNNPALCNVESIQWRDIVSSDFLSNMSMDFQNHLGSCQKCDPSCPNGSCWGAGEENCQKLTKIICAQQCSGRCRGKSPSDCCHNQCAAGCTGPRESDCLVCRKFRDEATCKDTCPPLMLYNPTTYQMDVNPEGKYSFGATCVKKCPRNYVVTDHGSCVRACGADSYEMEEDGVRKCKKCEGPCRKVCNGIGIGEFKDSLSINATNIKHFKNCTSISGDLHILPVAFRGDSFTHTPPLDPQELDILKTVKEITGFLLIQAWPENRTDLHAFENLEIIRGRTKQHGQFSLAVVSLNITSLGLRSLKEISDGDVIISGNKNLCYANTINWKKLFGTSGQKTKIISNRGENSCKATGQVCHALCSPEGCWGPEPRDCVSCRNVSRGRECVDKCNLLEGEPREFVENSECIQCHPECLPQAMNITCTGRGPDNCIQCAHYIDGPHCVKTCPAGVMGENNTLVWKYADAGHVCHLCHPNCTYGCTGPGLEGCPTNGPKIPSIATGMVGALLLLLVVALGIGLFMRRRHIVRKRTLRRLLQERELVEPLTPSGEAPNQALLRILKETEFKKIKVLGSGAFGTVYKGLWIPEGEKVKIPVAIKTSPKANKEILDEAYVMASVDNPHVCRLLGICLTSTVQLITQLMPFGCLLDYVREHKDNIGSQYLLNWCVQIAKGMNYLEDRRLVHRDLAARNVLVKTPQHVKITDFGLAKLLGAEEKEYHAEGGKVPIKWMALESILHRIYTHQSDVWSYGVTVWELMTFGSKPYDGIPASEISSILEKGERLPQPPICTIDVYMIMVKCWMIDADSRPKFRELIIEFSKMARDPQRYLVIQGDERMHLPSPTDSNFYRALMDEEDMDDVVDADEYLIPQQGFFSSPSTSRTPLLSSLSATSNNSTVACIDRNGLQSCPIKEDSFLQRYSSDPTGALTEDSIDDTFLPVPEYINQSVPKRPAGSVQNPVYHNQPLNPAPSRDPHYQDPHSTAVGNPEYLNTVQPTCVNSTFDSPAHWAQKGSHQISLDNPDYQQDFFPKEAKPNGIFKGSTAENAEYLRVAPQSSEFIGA

IC50 [2]: > 10000 nM
IC50 [3]: > 10000 nM
Compound: Cc1ccc(Oc2ccc(Nc3c(C#N)cnc4ccc(NC(=O)C5CSSC5)cc34)cc2C)cn1

IC50 [2]: 420 nM
Compound: CCOc1cc2ncc(C#N)c(Nc3ccc(F)c(Cl)c3)c2cc1NC(=O)CCCCC1CCSS1 (stereo not given)

IC50 [1]: 590 nM
IC50 [2]: 413 nM
IC50 [3]: 658 nM
Ratio IC50 (Homo sapiens): 1.4
Compound: COc1cc2ncnc(Nc3ccc(Oc4ccc(C)nc4)c(C)c3)c2cc1NC(=O)C1CSSC1

IC50 [2]: 6.5 nM
IC50 [3]: 76 nM
Compound: COc1cc2ncnc(Nc3ccc(OCc4cccc(F)c4)c(Cl)c3)c2cc1NC(=O)C1CSSC1

IC50 [2]: 20 nM
IC50 [3]: 256 nM
Compound: N#Cc1cnc2cc(OC[C@H](O)CO)c(NC(=O)C3CSSC3)cc2c1Nc1ccc(OCc2cccc(F)c2)c(Cl)c1

IC50 [2]: 300 nM
Compound: CCOc1cc2ncc(C#N)c(Nc3ccc(F)c(Cl)c3)c2cc1NC(=O)CC1CCSS1 (stereo not given)

half-life [20]: 27.5 min
Compound: CC(C)NCC(O)COc1cccc2ccccc12 (stereo not given) [PROPRANOLOL]

IC50 [2]: 219 nM
Compound: CCOc1cc2ncc(C#N)c(Nc3ccc(F)c(Cl)c3)c2cc1NC(=O)C1CSSC1

IC50 [2]: 5.8 nM
IC50 [3]: 25 nM
Compound: COc1cc2ncnc(Nc3ccc(OCc4cccc(F)c4)c(Cl)c3)c2cc1NC(=O)CC1CCSS1 (stereo not given)

Further lines, the compound ahead of its results:

Compound: N#Cc1cnc2ccc(NC(=O)CC3CCSS3)cc2c1Nc1ccc(OCc2cccc(F)c2)c(Cl)c1 (stereo not given)
IC50 [1]: 730 nM
IC50 [2]: 36 nM
IC50 [3]: 164 nM
Ratio IC50 (Homo sapiens): > 25

Compound: CC(=O)SCC(CSC(C)=O)C(=O)Nc1cc2c(Nc3ccc(OCc4cccc(F)c4)c(Cl)c3)c(C#N)cnc2cc1OC[C@H](O)CO
Kd [4]: 60 nM
Kd [5]: 58 nM
Kd [6]: 5.9 nM
Kd [7]: 2.1 nM

Compound: N#Cc1cnc2ccc(NC(=O)C3CSSC3)cc2c1Nc1ccc(OCc2cccc(F)c2)c(Cl)c1
IC50 [2]: 199 nM

Compound: O=c1ccc2ccc(O)cc2o1 [UMBELLIFERONE]
half-life [8]: 26.6 min

Compound: COc1cc2ncnc(Nc3ccc(Oc4ccc(C)nc4)c(C)c3)c2cc1NC(=O)CC1CCSS1 (stereo not given)
GI50 (CCRF-CEM [9]): 220 nM
GI50 (NCI-H460): 110 nM
GI50 (A549): 760 nM
CC50 (NCI-H322M [10]): > 50000 nM
GI50 (MOLT-4 [11]): 160 nM
CC50 (CCRF-CEM [12]): > 50000 nM
CC50 (MOLT-4 [13]): > 2600 nM
GI50 (NCI-H322M [14]): 1070 nM
TI (NCI-H322M [15]): >46.7
TI (MOLT-4 [16]): 16.2
TI (CCRF-CEM [17]): >227

Compound: N#Cc1cnc2cc(OC[C@@H](O)CO)c(NC(=O)C3CSSC3)cc2c1Nc1ccc(OCc2cccc(F)c2)c(Cl)c1
Kd [4]: 16 nM
Kd [5]: 8.4 nM
IC50 [1]: 167 nM
IC50 [2]: 9 nM
IC50 [3]: 125 nM
Kd [6]: 1.9 nM
Ratio IC50 (Homo sapiens): > 25
Kd [7]: 0.7 nM

Compound: Cc1ccc(Oc2ccc(Nc3c(C#N)cnc4ccc(NC(=O)CC5CCSS5)cc34)cc2C)cn1 (stereo not given)
IC50 [1]: > 10000 nM
IC50 [2]: > 10000 nM
IC50 [3]: 8630 nM

Compound: CCOc1cc2ncc(C#N)c(Nc3ccc(OCc4cccc(F)c4)c(Cl)c3)c2cc1NC(=O)C1CSSC1
Kd [18]: 110 nM
IC50 [1]: 730 nM
IC50 [2]: 18 nM
IC50 [3]: 210 nM
Ratio IC50 (Homo sapiens): > 25

Compound: CCOc1cc2ncc(C#N)c(Nc3ccc(OCc4cccc(F)c4)c(Cl)c3)c2cc1NC(=O)C(CSC(C)=O)CSC(C)=O
Kd [18]: 180 nM
IC50 [2]: 26.8 nM
IC50 [3]: 340 nM
Kd [19]: 16 nM

Compound: CCOc1cc2ncc(C#N)c(Nc3ccc(OCc4cccc(F)c4)c(Cl)c3)c2cc1NC(=O)CCCCC1CCSS1 (stereo not given)
IC50 [2]: 33 nM
IC50 [3]: 730 nM
Kd [19]: 32 nM
